From ChEMBL document CHEMBL3994609, “Model-Based Discovery of Synthetic Agonists for the Zn2+-Sensing G-Protein-Coupled Receptor 39 (GPR39) Reveals Novel Biological Functions” (J Med Chem, 2017) come the findings set out here.

Data set [1] has as its target T1, G-protein coupled receptor 39 (Homo sapiens) (UniProt O43194).
T1 sequence (whole entry): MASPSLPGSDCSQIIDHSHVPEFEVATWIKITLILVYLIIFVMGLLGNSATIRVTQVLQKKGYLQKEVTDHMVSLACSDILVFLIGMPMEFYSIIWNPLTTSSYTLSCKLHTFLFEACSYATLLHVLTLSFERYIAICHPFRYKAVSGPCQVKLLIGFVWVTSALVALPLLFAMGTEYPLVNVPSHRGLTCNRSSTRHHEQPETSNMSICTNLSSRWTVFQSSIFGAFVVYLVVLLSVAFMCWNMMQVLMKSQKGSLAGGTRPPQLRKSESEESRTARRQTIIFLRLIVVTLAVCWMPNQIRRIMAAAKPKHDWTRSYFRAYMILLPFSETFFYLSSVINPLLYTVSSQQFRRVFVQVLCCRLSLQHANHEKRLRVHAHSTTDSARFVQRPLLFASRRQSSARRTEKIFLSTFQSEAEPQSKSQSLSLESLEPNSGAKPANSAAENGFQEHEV
The data set is described as follows: Agonist activity at human GPR39 expressed in HEK293 cells co-expressing Galphaq assessed as myo-[2-3H]inositol phosphate accumulation in presence of 10 uM Zn2+ measured after 75 mins by scintillation proximity assay relative to zinc. The data set is classed as functional, cell-based. On the technique in general: SPA uses beads or plates that emit light when radiolabelled molecules are held near them.

The target of data set [2] is T1, G-protein coupled receptor 39 (Homo sapiens). The data set is described as follows: Agonist activity at human GPR39 expressed in HEK293 cells co-expressing Galphaq assessed as myo-[2-3H]inositol phosphate accumulation in presence of 100 nM Zn2+ measured after 75 mins by scintillation proximity assay. The data set is classed as functional, cell-based.
The target is the same in data set [3]. Description: (§1) Agonist activity at human GPR39 expressed in HEK293 cells co-expressing Galphaq assessed as myo-[2-3H]inositol phosphate accumulation measured after 75 mins by scintillation proximity assay. Format: functional, cell-based.
For data set [4], the target named is T2, G-protein coupled receptor 39 (Homo sapiens, UniProt O43194).
T2 sequence (O43194 whole entry): T1 sequence (whole entry)
Description: Agonist activity at human GPR39 expressed in HEK293 cells co-expressing Galphaq assessed as myo-[2-3H]inositol phosphate accumulation in presence of 10 uM Zn2+ measured after 75 mins by scintillation proximity assay. Format: functional, cell-based.

The target of data set [5] is T2, G-protein coupled receptor 39. The description is as §1. Format: functional, cell-based.
The target of data set [6] is T3, G-protein coupled receptor 39 (Mus musculus, UniProt Q5U431).
T3 sequence (Q5U431 whole entry): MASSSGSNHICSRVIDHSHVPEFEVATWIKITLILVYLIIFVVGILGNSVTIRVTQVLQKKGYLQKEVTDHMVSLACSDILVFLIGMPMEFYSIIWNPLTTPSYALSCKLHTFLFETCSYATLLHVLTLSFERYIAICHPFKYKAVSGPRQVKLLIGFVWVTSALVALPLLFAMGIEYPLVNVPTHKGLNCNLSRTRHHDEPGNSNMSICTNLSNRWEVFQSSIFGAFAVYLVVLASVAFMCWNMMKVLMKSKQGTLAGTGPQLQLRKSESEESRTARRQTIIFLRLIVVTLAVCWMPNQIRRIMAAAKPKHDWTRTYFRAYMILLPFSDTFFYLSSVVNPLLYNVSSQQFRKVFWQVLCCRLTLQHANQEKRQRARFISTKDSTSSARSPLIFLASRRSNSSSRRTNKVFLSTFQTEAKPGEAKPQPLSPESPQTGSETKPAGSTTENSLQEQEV
The data set is described as follows: Agonist activity at mouse GPR39 expressed in HEK293 cells co-expressing Galphaq assessed as myo-[2-3H]inositol phosphate accumulation measured after 75 mins by scintillation proximity assay. Format: functional, cell-based.

A further data set has as its system Pancreatic islet. Description: Induction of glucose-stimulated insulin release in mouse pancreatic islets at 1 uM pretreated for 24 hrs followed by glucose addition measured after 30 mins. The data set is classed as functional, cell-based. In outline:
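Islets isolated from GPR39-deficient mice and wild-type littermates on five independent days, 2 to 3 mice per day; insulin secretion measured with vehicle or 1 μM compound.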

Data set [7] is described as follows: Half life in human liver microsomes at 3 uM measured by LC-MS/MS analysis. Format: ADME, microsome. On the technique in general: Liver microsomes are vesicles of endoplasmic reticulum, rich in cytochrome P450 enzymes.
Data set [8] is described as follows: Intrinsic clearance in human liver microsomes assessed per mg protein at 3 uM measured after 45 mins by LC-MS/MS analysis. Particulars: read-out: CLH. Format: ADME, microsome.

Activity calls are given as the source filed them. The rule behind the calls is not given here. Some results are limits rather than exact numbers.

Turning to `CC(C)(C)c1cc(C(=O)N/N=C/c2ccc(O)cc2O)[nH]n1`, the fold change (FC) in data set [1] was 2. Besides, the result in data set [2] and in data set [3] was inactive. Further, the concentration giving a half-maximal response (EC50) in data set [4] is 240 nM.

In the case of `Cc1nn(-c2ncnc3nc[nH]c23)c2c1C(OCc1ccccc1C#N)CC(=O)N2` (stereo not given), the results for the EC50 in data set [5] and in [4] were 127 nM and 8 nM, respectively.

Turning to `Cc1nn(-c2ncnc3nc[nH]c23)c2c1C(C(=O)NCc1ccccc1)CC(=O)N2` (stereo not given), the EC50 in data set [5] was 2930 nM; in data set [4], 5 nM.

As to `Cc1cc(C)n(CCOC2CC(=O)Nc3c2c(C)nn3-c2ncnc3nc[nH]c23)n1` (stereo not given), the values for the 50% effective concentration (EC50) in data set [5] and in data set [4] were 2000 nM and 16 nM, respectively.

Consider `Cc1nn(-c2ncnc3nc[nH]c23)c2c1C(OC(=O)c1ccc(F)cc1)CC(=O)N2` (stereo not given), for which the EC50 was found to be 245 nM in data set [5] and 4 nM in data set [4].

With `Cc1nn(-c2ncnc3nc[nH]c23)c2c1C(OCc1ccc(F)cc1)CC(=O)N2` (stereo not given), the EC50 was determined as 126 nM in data set [5] and 1 nM in data set [4].

For `Cc1noc(C)c1COC1CC(=O)Nc2c1c(C)nn2-c1ncnc2nc[nH]c12` (stereo not given), the concentration for a half-maximal effect (EC50) in data set [4] is 5 nM.

For the compound `Cc1nn(-c2ncnc3nc[nH]c23)c2c1C(C(=O)NCc1ccc3c(c1)OCO3)CC(=O)N2` (stereo not given), the concentration giving a half-maximal response (EC50) in [5] is 791 nM; in [4], 7 nM.

`Cc1cc(C)nc(-n2nc(C)c3c2NC(=O)CC3c2ccc(F)cc2F)n1` (stereo not given): the EC50 in data set [5] is > 10000 nM.

With `COc1ccc(CCOC2CC(=O)Nc3c2c(C)nn3-c2ncnc3nc[nH]c23)cc1` (stereo not given), the EC50 in data set [5] was 70 nM; in data set [4], 2 nM.

On to `Cc1nn(-c2ncnc3nc[nH]c23)c2c1C(NC(=O)Cc1cccs1)CC(=O)N2` (stereo not given), for which the EC50 amounted to 244 nM in data set [5] and 3 nM in data set [4].

As to `Cc1nn(-c2ncnc3nc[nH]c23)c2c1C(OCc1ccc(C#N)cc1)CC(=O)N2` (stereo not given), the half-maximal effective concentration (EC50) in data set [5] stood at 60 nM; in data set [4], 4 nM.

For the compound `Cc1nn(-c2ncnc3nc[nH]c23)c2c1C(OCc1ccc(Cl)cc1Cl)CC(=O)N2` (stereo not given), the 50% effective concentration (EC50) in data set [5] worked out at 243 nM; in data set [4], 4 nM.

As for `Cc1nn(-c2ncnc3nc[nH]c23)c2c1C(c1ccc(F)cc1F)CC(=O)N2` (stereo not given), in data set [5], the EC50 worked out at 460 nM.

On to `CCCCCCCCOC1CC(=O)Nc2c1c(C)nn2-c1ncnc2nc[nH]c12` (stereo not given), for which the values for the EC50 in data set [5] and in [4] were 388 nM and 8 nM, respectively.

Regarding `Cc1nn(-c2ncnc3nc[nH]c23)c2c1C(NC(=O)c1ccccc1)CC(=O)N2` (stereo not given), the values for the half-maximal effective concentration (EC50) in data set [5] and in data set [4] were 158 nM and 3 nM, respectively.

`Cc1nn(-c2ncnc3nc[nH]c23)c2c1C(NC(=O)Cc1ccccc1)CC(=O)N2` (stereo not given): the half-maximal effective concentration (EC50) is 418 nM in data set [5] and 3 nM in data set [4].

For `Cc1nn(-c2ncnc3nc[nH]c23)c2c1C(OCCc1ccccc1)CC(=O)N2` (stereo not given), the EC50 in data set [5] came out at 40 nM; in [4], 3 nM.

Take `C/C(=N\NC(=O)c1cc2ccccc2cc1O)c1ccc(N)cc1`: the fold change (FC) in data set [1] was 2. Further, the outcome in data set [2] and in data set [3] was inactive. The 50% effective concentration (EC50) in [4] stood at 1100 nM.

For the compound `Cc1nn(-c2ncnc3nc[nH]c23)c2c1C(OCc1ccccc1F)CC(=O)N2` (stereo not given), the EC50 is 78 nM in [5] and 4 nM in data set [4].

In the case of `C=CCN1c2c(n(C)c(=O)n(C)c2=O)NC1N/N=C/c1ccc(O)cc1O` (stereo not given), in data set [1], the fold change (FC) came out at 2. Further, the result in [2] and in [3] was inactive. In addition, the EC50 in [4] was 340 nM.

For `Cc1nn(-c2ncnc3nc[nH]c23)c2c1C(C(=O)N(C)c1ccccc1)CC(=O)N2` (stereo not given), the figures for the half-maximal effective concentration (EC50) in [5] and in data set [4] were 5220 nM and 32 nM, respectively.

As for `Cc1nn(-c2ncnc3nc[nH]c23)c2c1C(OCc1ccc(C(C)C)cc1)CC(=O)N2` (stereo not given), the concentration for a half-maximal effect (EC50) in [5] stood at 1690 nM; in data set [4], 5 nM.

In the case of `Cc1nn(-c2ncnc3nc[nH]c23)c2c1C(OCc1ccccc1Cl)CC(=O)N2` (stereo not given), the half-maximal effective concentration (EC50) stood at 47 nM in data set [5] and 2 nM in data set [4].

In the case of `Cc1nn(-c2ncnc3nc[nH]c23)c2c1C(OCC(C)C)CC(=O)N2` (stereo not given), the EC50 was found to be 111 nM in data set [5] and 4 nM in data set [4].

For `Cc1nn(-c2ncnc3nc[nH]c23)c2c1C(OCC(=O)c1ccc(F)cc1)CC(=O)N2` (stereo not given), the figures for the 50% effective concentration (EC50) in data set [5] and in data set [4] were 973 nM and 3 nM, respectively.

`Cc1nn(-c2ncnc3nc[nH]c23)c2c1C(OC1CCCC1)CC(=O)N2` (stereo not given): the EC50 in [5] is 62 nM; in data set [4], 2 nM.

`Cc1nn(-c2ncnc3nc[nH]c23)c2c1C(C(=O)NCc1ccc(F)cc1)CC(=O)N2` (stereo not given): the EC50 in data set [5] was 1220 nM; in data set [4], 4 nM.

Consider `Cc1nn(-c2ncnc3nc[nH]c23)c2c1C(OC(=O)Cc1ccccc1)CC(=O)N2` (stereo not given), for which the EC50 in data set [5] turned out to be 381 nM; in data set [4], 6 nM.

In the case of `Cc1nn(-c2ncnc3nc[nH]c23)c2c1C(C(=O)Nc1ccccc1)CC(=O)N2` (stereo not given), in [4], the EC50 is 10 nM.

On to `Cc1nn(-c2ncnc3nc[nH]c23)c2c1C(c1ccc(OC(C)C)cc1)CC(=O)N2` (stereo not given), for which the EC50 was 380 nM in [6], 2700 nM in data set [5] and 18 nM in [4]. In the data set on Pancreatic islet, the result was inactive. The half-life at 3 µM in [7] amounted to 24 min. Moreover, the microsomal CLint at 3 µM in data set [8] was determined as 58.3 µL/min/mg.

For `CCC(C(=O)NC1CC(=O)Nc2c1c(C)nn2-c1ncnc2nc[nH]c12)c1ccccc1` (stereo not given), the EC50 in data set [5] worked out at 79 nM; in data set [4] it was 5 nM.

`Cc1nn(-c2ncnc3nc[nH]c23)c2c1C(OCCn1nccc1C)CC(=O)N2` (stereo not given): the figures for the EC50 in data set [5] and in data set [4] were 1620 nM and 10 nM, respectively.

For the compound `OCC(O)/C=N/Nc1nc(Nc2ccccc2)nc(Nc2ccccc2)n1` (stereo not given), the fold change (FC) in [1] was 2. The result in [2] and in data set [3] was inactive. For the same compound, the EC50 in data set [4] was 750 nM.

Regarding `Cc1nn(-c2ncnc3nc[nH]c23)c2c1C(OCCn1cccn1)CC(=O)N2` (stereo not given), the EC50 in [5] is 2260 nM; in data set [4], 16 nM.

In the case of `Cc1nn(-c2ncnc3nc[nH]c23)c2c1C(C(=O)N(C)c1nccs1)CC(=O)N2` (stereo not given), the EC50 in [5] is 3300 nM; in data set [4], 18 nM.

A word on the EC50: it is the concentration that produces a half-maximal response. A word on the half-life: it is how long it takes for the measured level to halve.
